What is called Papp A→B is the apparent permeability from the apical to the basolateral side of a cell layer. Broadly, the Papp B→A is the apparent permeability from the basolateral to the apical side of a cell layer. As a reminder, the Papp is the rate of passage across a membrane or cell layer, normalised by area and donor concentration. Read a low Papp as poor permeation. One may read the efflux ratio as a quotient of directional permeabilities that is used to spot active efflux. For orientation: IC50 means the concentration that inhibits the measured activity by half.

The values that follow come from article PMC12709234 (RSC Advances, 2025).

Some results are limits rather than exact numbers.

The nature of data set [1]: Metabolic stability in mouse liver microsomes. Type of data set: in vitro ADME. The conditions noted are these: 1 µM, scaled from in vitro clearance. The gist of the method: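 Mouse liver microsomes were incubated in duplicate with test compound (final 1 µM, <0.1% DMSO) in 50 mM phosphate pH 7.4 at 37 °C for 1 h, with and without an NADPH regenerating system. Samples were taken at 0, 10, 20, 30, 45 and 60 min, quenched with ACN/MeOH (2:1) plus internal standard and analysed by LC-MS/MS. t1/2 came from non-linear regression; Clint was derived from it and normalized to protein. Scaling used 52.5 mg protein/g liver, 85.7 g liver/kg and LBF 131 mL min−1 kg−1.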
For orientation: Liver microsomes are vesicles of endoplasmic reticulum, rich in cytochrome P450 enzymes.

Data set [2] concerns P-glycoprotein (human MDR1). The experiment in a line: Permeability on MDCKII-hMDR1 cell monolayers. As to conditions: dog, MDCK-MDR1, pH 7.4. Type of data set: in vitro ADME, canine. A digest of the protocol: (§1)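 MDCKII cells overexpressing human MDR1 were seeded on 96-well inserts (0.25 × 10^6 cells per mL) and grown 3 days to confluence. Monolayers were equilibrated 30 min in DPBS pH 7.4 with 1% DMSO. Test compound (10 µM) with lucifer yellow (100 µM, integrity marker) was applied apical-to-basolateral and basolateral-to-apical for 60 min at 37 °C with agitation. Both compartments, plus donor at start, were quantified by LC-MS/MS.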

Data set [3] deals with MDCKII-hMDR1 cell monolayers. Description: Permeability on MDCKII-hMDR1 cell monolayers. The data set is classed as in vitro ADME, canine. The conditions noted are these: MDCKII-hMDR1. The gist of the method:
as §1

For data set [4], the system named is human tumor cell lines (Capan-1, HCT-116, LN-229, NCI-H460, DND-41, HL-60, K562, Z-138). The experiment in a line: Antiproliferative assays, panel of human tumor cell lines. The data set is classed as cell-based. A digest of the protocol: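 Cells from ATCC (DND-41 from DSMZ) were grown in medium with 10% FBS in 384-well plates. Adherent lines were plated overnight first: Capan-1 at 500 and HCT-116, NCI-H460 and LN-229 at 1500 cells/well. Suspension lines were seeded onto compound: HL-60, K-562 and Z-138 at 2500 and DND-41 at 5500 cells/well. Seven concentrations, 100–0.006 µM, from DMSO stocks, 72 h. […] At least two independent experiments.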

The test system of another data set is Bcl-2. As to conditions: read-out: IC50 (Bcl-2); PDB 6QGK, CHEMBL4438456; cited from earlier work.

`FC(F)(F)c1cc(OCc2cc(-c3ccccc3)no2)c2ccccc2n1` [Compound 7a, 3-Phenyl-5-(((2-(trifluoromethyl)quinolin-4-yl)oxy)methyl)isoxazole]: the “% LBF predicted in vivo hepatic clearance” value (“% LBF predicted” below) in data set [1] is listed as 74 % LBF. In data set [2], this compound gave a Papp A→B at 60 min, 10 µM of less than 0.1 ×10⁻⁶ cm/s and a Papp B→A at 60 min, 10 µM of 0.1 ×10⁻⁶ cm/s. Further, the Permeability classification entry in data set [3] is listed as “low to moderate”.
For `c1ccc(-c2cc(CNc3cccc4cccnc34)on2)nc1` [Compound 8b, N-((3-(Pyridin-2-yl)isoxazol-5-yl)methyl)quinolin-8-amine], the “% LBF predicted” value in data set [1] is listed as 96 % LBF. In data set [2], the Papp A→B at 60 min, 10 µM was 17.2 ×10⁻⁶ cm/s; the Papp B→A at 60 min, 10 µM worked out at 27.8 ×10⁻⁶ cm/s; the Papp at 60 min, 10 µM was greater than 10 ×10⁻⁶ cm/s; the efflux ratio at 60 min, 10 µM worked out at 1.6. Further, in data set [3], the Efflux classification entry is recorded as “low” and the Permeability classification entry was “High”.
`FC(F)(F)c1ccc(-c2cc(CNc3cccc4cccnc34)on2)cc1` [Compound 8c, N-((3-(4-(Trifluoromethyl)phenyl)isoxazol-5-yl)methyl)quinolin-8-amine]: in data set [2], the Papp A→B at 60 min, 10 µM is less than 0.1 ×10⁻⁶ cm/s and the Papp B→A at 60 min, 10 µM is less than 0.1 ×10⁻⁶ cm/s. Moreover, in data set [3], the Permeability classification result was “Low/—”.
Take `FC(F)(F)c1cc(OCc2cc(-c3ccccn3)no2)c2ccccc2n1` [Compound 7b, 3-(Pyridin-2-yl)-5-(((2-(trifluoromethyl)quinolin-4-yl)oxy)methyl)isoxazole]: the “% LBF predicted” value in data set [1] is reported as 87 % LBF. Moreover, in data set [2], the Papp A→B at 60 min, 10 µM came to 6.5 ×10⁻⁶ cm/s; the Papp B→A at 60 min, 10 µM stood at 4.6 ×10⁻⁶ cm/s; the efflux ratio at 60 min, 10 µM was determined as 0.7. Besides, in data set [3], the Efflux classification result is on record as “low” and the Permeability classification result is reported as “low to moderate”. In data set [4] (all evaluated human tumor cell lines), the “antiproliferative activity (in words)” value is given as “did not exhibit any antiproliferative effects”.
In the case of `N/C(=N\O)c1ccc(-c2cc(CNc3cccc4cccnc34)on2)cc1` [Compound 8f, (Z)-N′-hydroxy-4-(5-((quinolin-8-ylamino)methyl)isoxazol-3-yl)benzimidamide], in data set [1], the “% LBF predicted” value is on record as 53 % LBF. In data set [2], the Papp A→B at 60 min, 10 µM is 15 ×10⁻⁶ cm/s; the Papp B→A at 60 min, 10 µM came to 13.7 ×10⁻⁶ cm/s; the Papp at 60 min, 10 µM was greater than 10 ×10⁻⁶ cm/s; the efflux ratio at 60 min, 10 µM is 0.9. In addition, in data set [3], the Efflux classification entry is recorded as “low” and the Permeability classification result is “High”. Also, the IC50 in data set [4] (Homo sapiens, read-out: IC50 values against DND-41, HL-60, Z-138 and Capan-1) fell in the range of 2.1 to 4.7 µM.
On to `Clc1ccc(-c2cc(CNc3cccc4cccnc34)on2)c(Cl)c1` [Compound 8d, N-((3-(2,4-Dichlorophenyl)isoxazol-5-yl)methyl)quinolin-8-amine], for which the “% LBF predicted” value in data set [1] is given as 51 % LBF. Further, in data set [2], the apical-to-basolateral permeability (Papp A→B) at 60 min, 10 µM is less than 0.1 ×10⁻⁶ cm/s and the Papp B→A at 60 min, 10 µM is less than 0.1 ×10⁻⁶ cm/s. Besides, the Permeability classification entry in data set [3] is given as “Low/—”.
Regarding `c1ccc(-c2cc(CNc3cccc4cccnc34)on2)cc1` [Compound 8a, 3-Phenyl-5-((quinolin-8-yl-azaneyl)methyl)isoxazole], in data set [1], the “% LBF predicted” value was greater than 97 % LBF. This compound also had a Papp A→B at 60 min, 10 µM in data set [2] of 1.7 ×10⁻⁶ cm/s. Also, the Permeability classification entry in data set [3] was “low to moderate”.
Turning to `N#Cc1ccc(-c2cc(CNc3cccc4cccnc34)on2)cc1` [Compound 8e, 4-(5-((Quinolin-8-ylamino)methyl)isoxazol-3-yl)benzonitrile], the “% LBF predicted” value in data set [1] is listed as 55 % LBF. Moreover, in data set [2], the Papp A→B at 60 min, 10 µM is 3.6 ×10⁻⁶ cm/s; the Papp B→A at 60 min, 10 µM turned out to be 3.1 ×10⁻⁶ cm/s; the efflux ratio at 60 min, 10 µM was found to be 0.9. Besides, in data set [3], the Efflux classification entry is “low” and the Permeability classification entry is “Moderate”.
As to `CCCCN(CCCC)C(=O)c1cc(C)n(-c2ccccc2C(=O)N2Cc3ccccc3C[C@H]2CN)n1` [Compound J1Q, (S)-1-(2-(3-(aminomethyl)-1,2,3,4-tetrahydroisoquinoline-2-carbonyl)phenyl)-N,N-dibutyl-5-methyl-1H-pyrazole-3-carboxamide], in the data set with Bcl-2, the IC50 was 1.3 µM.
